Reference: ChEMBL document CHEMBL4145692, “Discovery of a Locally and Orally Active CXCL12 Neutraligand (LIT-927) with Anti-inflammatory Effect in a Murine Model of Allergic Airway Hypereosinophilia” (J Med Chem, 2018)
Values after ≈ are worked out from the molar mass of the structure shown. Active and inactive are the calls of the source. The rule behind the calls is not given here.

Key:
[1] = Kinetic solubility in pH 7.4 HEPES-BSA buffer at 5 uM incubated for 24 hrs at 20 degC by HPLC method; format: physicochemical; settings: read-out: Kinetic_solubility
Summary of the method: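 Compound added from 10 mM DMSO stock to 5 μM in pH 7.4 HEPES-BSA buffer (1 g/L BSA), shaken 24 h at 20 °C. After centrifugation, supernatant concentration measured by HPLC against 5 and 10 μM standards.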

[2] = biological target: T1, Stromal cell-derived factor 1 (Homo sapiens, UniProt P48061); assay: Binding affinity to Texas Red-labelled CXCL12 (unknown origin) assessed as inhibition of CXCL12-Texas Red binding to EGFP-labeled human CXCR4 expressed in HEK293 cell membranes at 0.3 uM pre-incubated for 1 hr by FRET-based binding assay
T1 sequence (P48061 whole entry): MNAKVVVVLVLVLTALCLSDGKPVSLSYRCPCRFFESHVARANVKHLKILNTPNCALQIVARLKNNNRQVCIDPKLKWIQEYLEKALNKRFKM
Summary of the method: (§1)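 HEK-293 cells stably expressing human EGFP-CXCR4, 10⁶ cells/ml in HEPES buffer pH 7.4 with 0.1% BSA, 21 °C. CXCL12-Texas Red (100 nM) was preincubated 1 h at room temperature with compound or DMSO, then added at t=150 s. FRET read as loss of EGFP emission at 510 nm (excitation 470 nm) up to equilibrium. Ki from dose-response curves.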

Mus musculus [3] = assay: Inhibition of lymphocytes infiltration in Balb/c mouse model of 8 day model of allergic eosinophilic airway inflammation at 300 nmol/kg dosed intranasally 2 hrs before ovalbumin challenge by hemocytometry; format: functional, organism-based
Summary of the method: (§2)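 OVA/alum-sensitized Balb/c mice challenged intranasally with OVA on days 5–7. Compounds at 300 nmol/kg in 10% PBS/Cdx given intranasally 2 h before each challenge. BAL 24 h after the last challenge; eosinophils, neutrophils and lymphocytes counted by hemocytometer and differential cytospin; n=6/group.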

[4] = biological target: T1, Stromal cell-derived factor 1; assay: Binding affinity to Texas Red-labelled CXCL12 (unknown origin) assessed as inhibition of CXCL12-Texas Red binding to EGFP-labeled human CXCR4 expressed in HEK293 cell membranes at 300 uM pre-incubated for 1 hr by FRET-based binding assay; summary of the method: as §1
[5] = biological target: T1, Stromal cell-derived factor 1; assay: Binding affinity to CXCL12 (unknown origin) assessed as changes in tryptophan fluorescence intensity
Summary of the method: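 Intrinsic Trp fluorescence of CXCL12 (2 μM in Hepes buffer), excitation 285 nm, emission 340 nm, titrated with increasing compound. Kd obtained by fitting a 1:1 binding quadratic model with chemokine fixed at 2 μM. Mean ± SD of three independent experiments.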

Mus musculus [6] = assay: Inhibition of macrophages infiltration in Balb/c mouse model of 8 day model of allergic eosinophilic airway inflammation at 300 nmol/kg dosed intranasally 2 hrs before ovalbumin challenge by hemocytometry; format: functional, organism-based
Mus musculus [7] = assay: Inhibition of eosinophil infiltration in Balb/c mouse model of 8 day model of allergic eosinophilic airway inflammation dosed intranasally 2 hrs before ovalbumin challenge by hemocytometry; format: functional, organism-based
Summary of the method: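 Same intranasal OVA model with dose-response treatment in PBS/Cdx 10% given 2 h before each challenge. Percent inhibition of BAL eosinophil recruitment; mean ± SEM, n=6/group.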

Mus musculus [8] = assay: Toxicity in Balb/c mouse model of hypereosinophilia assessed as induction of kidney lesions at 350 umol/kg, ip dosed daily 2 hrs before allergen challenge for […] and measured 24 hrs after last dose by Gomori's trichrome staining based histological analysis; format: organism-based; settings: in vivo
[9] = Solubility in PBS buffer; format: physicochemical
Summary of the method: (§3)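 Powder dissolved to saturation in pH 7.4 PBS (100 mM sodium phosphate, 150 mM NaCl), or in PBS with 10% Cdx, and shaken 24 h. After centrifugation, supernatant quantified by HPLC against a per-compound calibration line prepared from the DMSO stock.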

Mus musculus [10] = assay: Toxicity in Balb/c mouse model of hypereosinophilia assessed as reduction in spleen weight at 350 umol/kg, ip dosed daily 2 hrs before allergen challenge for 3 days and measured 24 hrs after last dose; format: organism-based; set-up: scale not given: the % may be the effect or the level left; settings: in vivo
Summary of the method: (§4)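 Same OVA model with i.p. dosing 2 h before each of the three challenges: neutraligands 350 μmol/kg in PBS/CMC 1%, AMD3100 12.6 μmol/kg, dexamethasone 2.5 μmol/kg. Body and spleen weight loss recorded 24 h after three daily administrations; n=6/group.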

Mus musculus [11] = assay: Toxicity in Balb/c mouse model of hypereosinophilia assessed as toxic signs at 350 umol/kg, ip dosed daily 2 hrs before allergen challenge for 10 days and measured 24 hrs after last dose; format: organism-based; settings: in vivo
Summary of the method: (§5)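 Mice given 10 daily administrations at 350 μmol/kg. Monitored for weight loss and for signs of toxicity, including prostration and bristly hair.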

[12] = Thermodynamic solubility in pH 7.4 PBS/Cdx buffer incubated for 24 hrs at 22 degC by HPLC method; format: physicochemical; settings: read-out: Therm_solubility; summary of the method: as §3
[13] = biological target: T1, Stromal cell-derived factor 1; assay: Binding affinity to Texas Red-labelled CXCL12 (unknown origin) assessed as inhibition of CXCL12-Texas Red binding to EGFP-labeled human CXCR4 expressed in HEK293 cell membranes pre-incubated for 1 hr by FRET-based binding assay; settings: hek293; summary of the method: as §1
Mus musculus [14] = assay: Toxicity in Balb/c mouse model of hypereosinophilia assessed as induction of heart lesions at 350 umol/kg, ip dosed daily 2 hrs before allergen challenge for […] and measured 24 hrs after last dose by Gomori's trichrome staining based histological analysis; format: organism-based; settings: in vivo
Mus musculus [15] = assay: Anti-inflammatory activity in Balb/c mouse model of hypereosinophilia assessed as inhibition of eosinophil infiltration at 350 umol/kg, ip dosed 2 hrs before allergen challenge; format: functional
Summary of the method: (§6)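 Balb/c mice sensitized with OVA/alum i.p. and challenged intranasally with OVA on 3 consecutive days. Compounds given i.p. 2 h before each challenge: neutraligands 350 μmol/kg in PBS/CMC 1%, AMD3100 12.6 μmol/kg, dexamethasone 2.5 μmol/kg. BAL 24 h after the last challenge; absolute eosinophil counts; mean ± SEM, n=6/group.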

Mus musculus [16] = assay: Toxicity in Balb/c mouse model of hypereosinophilia assessed as reduction in body weight at 12.6 umol/kg, ip dosed daily 2 hrs before allergen challenge for 3 days and measured 24 hrs after last dose; format: organism-based; set-up: scale not given: the % may be the effect or the level left; settings: in vivo; summary of the method: as §4
Mus musculus [17] = assay: Toxicity in Balb/c mouse model of hypereosinophilia assessed as induction of liver lesions at 350 umol/kg, ip dosed daily 2 hrs before allergen challenge for […] and measured 24 hrs after last dose by Gomori's trichrome staining based histological analysis; format: organism-based; settings: in vivo
[18] = Thermodynamic solubility in pH 7.4 PBS buffer incubated for 24 hrs at 22 degC by HPLC method; format: physicochemical; settings: read-out: Therm_solubility; summary of the method: as §3
Mus musculus [19] = assay: Toxicity in Balb/c mouse model of hypereosinophilia assessed as induction of spleen lesions at 350 umol/kg, ip dosed daily 2 hrs before allergen challenge for […] and measured 24 hrs after last dose by Gomori's trichrome staining based histological analysis; format: organism-based; settings: in vivo
Mus musculus [20] = assay: Inhibition of eosinophil infiltration in Balb/c mouse model of 8 day model of allergic eosinophilic airway inflammation at 300 nmol/kg dosed intranasally 2 hrs before ovalbumin challenge by hemocytometry; format: functional; settings: inhaled or nasal; summary of the method: as §2
[21] = Chemical stability in pH 7.4 PBS buffer assessed as parent compound remaining at 10 uM incubated for 24 hrs by RP-HPLC method; format: physicochemical; settings: read-out: Stability
Summary of the method: (§7)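 Compound diluted from DMSO stock to 10 μM final (1% DMSO) in PBS pH 7.4, or in PBS with 10% w/w (2-hydroxypropyl)-β-cyclodextrin. Sampled at t0, 2, 4, 6 and 24 h and injected directly onto RP-HPLC. Percent remaining relative to t0 from peak area.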

[22] = Chemical stability in pH 7.4 PBS/Cdx buffer assessed as parent compound remaining at 10 uM incubated for 24 hrs by RP-HPLC method; format: physicochemical; settings: read-out: Stability; summary of the method: as §7
Mus musculus [23] = assay: Toxicity in Balb/c mouse model of hypereosinophilia assessed as reduction in spleen weight at 12.6 umol/kg, ip dosed daily 2 hrs before allergen challenge for 3 days and measured 24 hrs after last dose; format: organism-based; set-up: scale not given: the % may be the effect or the level left; settings: in vivo; summary of the method: as §4
Mus musculus [24] = assay: Toxicity in Balb/c mouse model of hypereosinophilia assessed as prostration at 350 umol/kg, ip dosed daily 2 hrs before allergen challenge for 10 days and measured 24 hrs after last dose; format: organism-based; settings: in vivo; summary of the method: as §5
Mus musculus [25] = assay: Toxicity in Balb/c mouse model of hypereosinophilia assessed as reduction in body weight at 350 umol/kg, ip dosed daily 2 hrs before allergen challenge for 3 days and measured 24 hrs after last dose; format: organism-based; set-up: scale not given: the % may be the effect or the level left; settings: in vivo; summary of the method: as §4
Mus musculus [26] = assay: Toxicity in Balb/c mouse model of hypereosinophilia assessed as reduction in body weight at 350 umol/kg, ip dosed daily 2 hrs before allergen challenge for 10 days and measured 24 hrs after last dose; format: organism-based; settings: in vivo; summary of the method: as §5
Mus musculus [27] = assay: Toxicity in Balb/c mouse model of hypereosinophilia assessed as induction of bristly hair at 350 umol/kg, ip dosed daily 2 hrs before allergen challenge for 10 days and measured 24 hrs after last dose; format: organism-based; settings: in vivo; summary of the method: as §5
[28] = biological target: T1, Stromal cell-derived factor 1; assay: Binding affinity to Texas Red-labelled CXCL12 (unknown origin) assessed as inhibition of CXCL12-Texas Red binding to EGFP-labeled human CXCR4 expressed in HEK293 cell membranes at 3 uM pre-incubated for 1 hr by FRET-based binding assay; summary of the method: as §1
Mus musculus [29] = assay: Toxicity in Balb/c mouse model of hypereosinophilia assessed as reduction in body weight at 2.5 umol/kg, ip dosed daily 2 hrs before allergen challenge for 3 days and measured 24 hrs after last dose; format: organism-based; set-up: scale not given: the % may be the effect or the level left; settings: in vivo; summary of the method: as §4
Mus musculus [30] = assay: Toxicity in Balb/c mouse model of hypereosinophilia assessed as reduction in spleen weight at 2.5 umol/kg, ip dosed daily 2 hrs before allergen challenge for 3 days and measured 24 hrs after last dose; format: organism-based; set-up: scale not given: the % may be the effect or the level left; settings: in vivo; summary of the method: as §4
Mus musculus [31] = assay: Anti-inflammatory activity in Balb/c mouse model of hypereosinophilia assessed as inhibition of eosinophil infiltration at 2.5 umol/kg, ip dosed 2 hrs before allergen challenge; format: functional; summary of the method: as §6
Mus musculus [32] = species: Mus musculus; assay: animal or person; settings: Balb/c, ip, read-out: INH
[33] = biological target: T1, Stromal cell-derived factor 1; assay: Binding affinity to Texas Red-labelled CXCL12 (unknown origin) assessed as inhibition of CXCL12-Texas Red binding to EGFP-labeled human CXCR4 expressed in HEK293 cell membranes at 1 uM pre-incubated for 1 hr by FRET-based binding assay; summary of the method: as §1

COc1cc(-c2cc(-c3ccc(Cl)cc3)nc(-c3ccccc3)n2)ccc1O
solubility kinetic at 24 h, 5 µM [1]: 0.53 µM (≈ 0.206 µg/mL)
inhibition [2]: 20%

O=c1nc(-c2ccc(Cl)cc2)cc(-c2ccc(O)cc2)[nH]1
inhibition (Mus musculus [3]): inactive
inhibition [4]: < 5%
Activity [5]: inactive

COc1cc(/C=C/C(=O)c2ccc(Cl)cc2)ccc1O
inhibition (Mus musculus [6]): inactive
solubility kinetic at 24 h, 5 µM [1]: > 5 µM
IC50 (Mus musculus [7]): > 500 nmol/kg
Activity (Mus musculus [8]): Non-Toxic
inhibition (Mus musculus [3]): inactive
solubility [9]: 9 µM (≈ 2.6 µg/mL)
Activity (Mus musculus [10]): 0%
Activity (Mus musculus [11]): Non-Toxic
solubility thermodynamic at 24 h [12]: > 300 µM
Ki [13]: 53 nM
Activity (Mus musculus [14]): Non-Toxic
inhibition in vivo at 350 µmol/kg (Mus musculus [15]): 54%
Activity (Mus musculus [16]): Non-Toxic
Activity (Mus musculus [17]): Non-Toxic
solubility thermodynamic at 24 h [18]: 9 µM (≈ 2.6 µg/mL)
Activity (Mus musculus [19]): Non-Toxic
inhibition in vivo at 0.3 µmol/kg (Mus musculus [20]): 47%
remaining at 24 h, 10 µM [21]: 100%
remaining at 24 h, 10 µM [22]: 100%
Activity (Mus musculus [23]): Non-Toxic
Activity (Mus musculus [24]): Non-Toxic
Activity (Mus musculus [25]): 0%
Activity (Mus musculus [26]): Non-Toxic
Activity (Mus musculus [27]): Non-Toxic

O=C(/C=C/c1ccc2c(c1)OCO2)c1ccc(Cl)cc1
solubility kinetic at 24 h, 5 µM [1]: 2.31 µM (≈ 0.662 µg/mL)
inhibition [28]: 25%

C[C@@H]1C[C@H]2[C@@H]3CCC4=CC(=O)C=C[C@]4(C)[C@@]3(F)[C@@H](O)C[C@]2(C)[C@@]1(O)C(=O)CO [DEXAMETHASONE]
Activity (Mus musculus [29]): 10.1%
Activity (Mus musculus [30]): 43%
inhibition in vivo at 2.5 µmol/kg (Mus musculus [31]): 59%

c1cc(CN2CCCNCCNCCCNCC2)ccc1CN1CCCNCCNCCCNCC1 [PLERIXAFOR]
inhibition in vivo at 12.6 µmol/kg (Mus musculus [32]): 33%
Activity (Mus musculus [16]): 7.8%
Activity (Mus musculus [23]): 9.8%

O=C(/C=C/c1ccccc1)c1ccc(Cl)cc1
solubility kinetic at 24 h, 5 µM [1]: 1.17 µM (≈ 0.284 µg/mL)
inhibition [33]: 18%
